# Measurements from different studies.
# Lines come from different studies, so protocols differ.
Compound,tested on,test,system,conditions,quantity,value
COc1ccc(NC(=O)/C=C/c2ccc3c(c2)C=CC(C)(C)O3)cc1,rat Primary cortical neuron,"cell growth or viability, MTT",,"1 µM, 12 h",viability,87%
CCCCCCCC/C=C\CCCCCCCCNC(=O)CP(=O)(O)O,Enterococcus faecalis,microbial growth,ATCC33186,,MIC,50 µg/mL
O=C(Cc1ccc2ccccc2c1)N[C@@H](Cc1ccccc1)C(=O)N[C@@H](Cc1ccccc1)C(=O)N[C@H](Cc1ccc(OP(=O)(O)O)cc1)C(=O)O,HeLa,"cell growth or viability, MTT",,48 h,IC50,428 µM
NC(=O)c1ncn([C@@H]2O[C@H](CO)[C@@H](O)[C@H]2O)n1,Human coronavirus 229E,viral replication,Huh7.5,,IC50,25.1 µM
O=c1cc(OCCCOc2ccnc(SCc3ccc(F)cc3)n2)c2cc(F)ccc2o1,Human coronavirus 229E,cytopathic effect,A549,25 µM,inhibition,65.8%
CCC(CC)COC(=O)[C@H](C)N[P@](=O)(OC[C@H]1O[C@@](C#N)(c2ccc3c(N)ncnn23)[C@H](O)[C@@H]1O)Oc1ccccc1,Human coronavirus 229E,viral replication,Calu-3,,IC50,0.11 µM
O=C(CCCCCCCCCCOc1ccccc1)CP(=O)(O)O,Enterococcus faecalis,microbial growth,ATCC33186,,MIC,50 µg/mL
COc1c(C)c2c(c(O)c1C/C=C(\C)CCC(=O)O)C(=O)OC2,Human coronavirus 229E,viral replication,Calu-3,,IC50,2.11 µM
CC1(C)C=Cc2cc(C(CC(=O)Nc3ccccc3)Nc3ccccc3)ccc2O1 (centres unmarked),rat Primary cortical neuron,"cell growth or viability, MTT",,"1 µM, 12 h",viability,> 80%
CC[C@@]1(O)C[C@H](O[C@H]2C[C@H](N(C)C)[C@H](O[C@H]3C[C@H](O)[C@H](O[C@H]4CCC(=O)[C@H](C)O4)[C@H](C)O3)[C@H](C)O2)c2c(cc3c(c2O)C(=O)c2c(O)cccc2C3=O)[C@H]1C(=O)OC,Human coronavirus 229E,viral replication,Calu-3,,IC50,2.34 µM
CCCCCC/C=C\CCCCCCCCCC(=O)CP(=O)(O)O,Enterococcus faecalis,microbial growth,ATCC33186,,MIC,12.5 µg/mL
Nc1ncnc2c([C@@H]3N[C@H](CO)[C@@H](O)[C@H]3O)c[nH]c12,Japanese encephalitis virus,"viral replication, inhibitor",Vero 76,0.1 µM,inhibition,0%
CCCC(=O)CP(=O)(O)O,Enterococcus faecalis,microbial growth,ATCC33186,,MIC,> 200 µg/mL
CCOC(=O)C1=C[C@@H](OC(CC)CC)[C@H](NC(C)=O)[C@@H](N)C1,Human coronavirus 229E,viral replication,A549,,IC50,7.65 µM
COc1ccc(N2CCN(C(=O)/C=C/c3ccc4c(c3)C=CC(C)(C)O4)CC2)cc1,rat Primary cortical neuron,"cell growth or viability, MTT",,"1 µM, 12 h",viability,75%
CCCCCCCC(=O)NP(=O)(O)O,Enterococcus faecalis,microbial growth,ATCC33186,,MIC,> 200 µg/mL
Cc1cccc(CSc2nccc(OCCOc3cc(=O)oc4ccccc34)n2)c1,Human coronavirus 229E,cytopathic effect,A549,12.5 µM,inhibition,38.1%
